FN deposition inh: fibronectin deposition inhibition | AH1F fibroblasts, Alexa488-fibronectin deposition fluorescence, overnight | inhibition, % at 12.6 µM | 350,000 compounds, 0.086% hits;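 active means mean inhibition across replicates of 30% or more, regardless of how many single replicates reach that level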;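 further: positive control wells lacked labelled fibronectin entirely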
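Material – AH1F fibroblast monolayer, labelled fibronectin deposition · Reagent – labelled fibronectin 24 nM · Timing – 1 h adhesion, overnight exposure · Measured by – fluorescence at 485 nm excitation, 525 nm emission · Read-out – inhibition of fibronectin deposition signal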
PAX8 inh HTS: inhibitors of PAX8 transcriptional activity in RMG-I cells | RMG-I TPO-luciferase reporter, SteadyGlo, 24 h | inhibition, % at 12.6 µM | 360,000 compounds, 1.2% hits | AID 652154;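 active means mean replicate inhibition at least 60% with every replicate also reaching 60%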;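 further: luciferase light reporting Pax8 driven TPO promoter activity; plate controls were median of neutral control wells for no effect and mitoxantrone controls for full effect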
EBV LMP1 NFkB: reduces LMP1-driven NF-kappaB luciferase signal; LMP1-induced NF-kappaB luciferase reporter cells, luminescence; inhibition, % at 12.5 µM; 350,000 compounds, 0.69% hits; AID 504558; in the data active means inhibition above about 41%;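 further: 0% = neutral control wells and 100% = reference inhibitor control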
aSyn 5UTR inh: MLPCN primary screen, SNCA 5' untranslated region | alpha-synuclein 5'UTR reporter, inhibitor activity | inhibition, % (tested at 7.5 µM) | 300,000 compounds, 0.82% hits | AID 1813; in the data active means inhibition above about 60%;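 further: H4 neuroglioblastoma cells stably carrying SNCA 5'UTR luciferase fusion; 0% = DMSO wells and 100% = positive control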
EWS-Fli block: inhibitors of EWS/Fli oncoprotein transcriptional activity; A673 NR0B1-luciferase reporter, viability-normalised; inhibition, % at 12.6 µM; 350,000 compounds, 0.67% hits; AID 651661;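 active means mean inhibition of at least 50% after viability correction, with every replicate also passing that limit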;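 further: firefly luciferase signal divided by Alamar Blue viability fluorescence both relative to DMSO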
Shn3 inh set2: reduces Shn3 3'UTR luciferase signal in osteoblasts; Clone20 osteoblast Shn3 3'UTR firefly luciferase, 24 h; inhibition, % at 12.5 µM; 360,000 compounds, 0.52% hits; AID 588674;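 active means mean inhibition of at least 75% with every replicate also reaching 75%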;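 further: 0% = median of neutral control wells and 100% = pilot-screen positive control compound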
DNA binding: small molecule DNA binding by fluorescence polarization; salmon sperm DNA acridine orange fluorescence polarization; 640 compounds, 2% hits; shares compounds with EWS-Fli block; AID 720586; AC35, µM (series often up to 68 µM), without a hit: at the highest dose activity change, negative = DNA binding;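 active means fitted curve reaches a 35% signal fall AC35 below twice the sample's top valid tested dose, actives reach about 48 µM in these data; inactive means the rest, including activity in the rising direction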;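 further: lower polarization ratio signals compound binding to DNA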
The depositor's hits bear a star; nt = not tested or not shown; ! = not active in a repeat. A selection: hits, their analogues and other compounds. The true share with any hit is near 2.1%.

SMILES	FN deposition inh	PAX8 inh HTS	EBV LMP1 NFkB	aSyn 5UTR inh	EWS-Fli block	Shn3 inh set2	DNA binding
O=C(c1ccc(N2CCCC2)c([N+](=O)[O-])c1)N1CCc2ccccc2C1	0.6	-15.1	-19.2	-47.4	-17.6	-1.9	nt
CC(=O)n1cc(Nc2ccccc2C(=O)O)c2ccccc21	nt	nt	-9.6	33.0	nt	-2.5	nt
C[C@@H]1CN([C@@H](C)CO)C(=O)Cc2cc(N(C)C)ccc2O[C@@H]1CN(C)Cc1ccccc1	nt	20.9	nt	nt	54.8*	nt	-10.2%
CC(=NNc1ccc2ccccc2n1)c1ccccn1	-7.6	113.7*	nt	nt	84.9*	nt	7.7%
O=C(O)c1cccc(N/N=C/c2ccc(OC(F)(F)F)cc2)c1	1.3	20.1	38.8	64.3*	73.7*	28.8	-7.7%
O=C(N/N=C/c1ccc2c(c1)OCO2)c1ccc2c(c1)OCO2	5.5	-151.8	-16.8	-91.3	nt	-52.1	nt
CC(C)=CCC/C(C)=C/CN1C(=O)N(c2ccc(F)cc2)[C@H]2C[C@@H](c3ccccc3)[C@@H](C)[C@@H](C(=O)N3CCOCC3)C[C@H]21	-3.2	100.9*	nt	nt	51.5*	nt	2.8%
CC(=O)N[C@H]1C(O)O[C@H](CO)[C@@H](O)[C@@H]1O (stereo partly specified)	0.9	-5.2	-3.2	19.4	3.5	-62.6	nt
O=C(Cc1nn[nH]n1)c1ccccc1O	nt	15.1	-1.0	3.4	68.1*	-2.8	-1.9%
C[C@H](CO)N1C[C@H](C)[C@@H](CN(C)S(=O)(=O)c2ccc(F)cc2)Oc2cc(C3=CCCCC3)ccc2S1(=O)=O	nt	nt	nt	nt	34.1	nt	nt
C[C@@H]1CCCCO[C@@H](CN(C)Cc2ccc(C(=O)O)cc2)[C@@H](C)CN([C@H](C)CO)C(=O)c2cc(NC(=O)c3ccccc3)ccc2O1	0.6	9.7	nt	nt	-6.2	nt	nt
COC(=O)C[C@@H]1CC[C@H]2[C@H](COc3ccc(NC(=O)Nc4ccc(C#N)cc4)cc3C(=O)N2C)O1	-13.2	-2.2	nt	nt	86.8*	nt	5.1%
COc1ccc(OC)c(CNc2ncc(-c3cccc([N+](=O)[O-])c3)n2C)c1	-4.4	7.0	1.6	-20.3	2.8	27.9	nt
COc1ccc(C2c3cc4c(cc3OC(NNC(N)=O)C2C)OCO4)cc1 (stereo unspecified)	-6.0	nt	6.0	nt	50.4*	2.9	-8.8%
CO[C@H]1CN(C)C(=O)c2cc(NC(=O)CC(F)(F)F)ccc2OC[C@@H](C)NC[C@H]1C	-8.5	nt	nt	nt	nt	nt	nt
CCS(=O)(=O)Nc1ccc2c(c1)C(=O)N(C)[C@H]1CC[C@@H](CC(=O)Nc3ccccc3)O[C@@H]1CO2	-1.6	2.4	nt	nt	-5.9	nt	nt
CN1C(=O)c2cc(NC(=O)c3ccc(C(F)(F)F)cc3)ccc2OC[C@@H]2O[C@@H](CC(=O)NC3Cc4ccccc4C3)CC[C@H]21	-7.1	38.9	nt	nt	54.0*	nt	-0.5%
C[C@H](CO)N1C[C@H](C)[C@H](CN(C)Cc2ccc(C(=O)Nc3ccccc3N)cc2)Oc2ccc(N(C)C)cc2CC1=O	-2.6	31.8	nt	nt	66.6*	nt	0.8%
CCN(CC)C(=O)c1ccc(/C=C/c2c[nH]c3ccccc23)[n+](C)c1	-17.0	-23.9	5.1	-4.4	nt	-25.3	nt
COc1ccc(-c2cc(CNc3nc(NC(C)C)nc4cc(-c5ccccc5)sc34)on2)cc1	-4.2	103.7*	nt	nt	53.9*	70.9	-1.4%
Cc1ccc(S(=O)(=O)Nc2ccc3c(c2)C(=O)N([C@H](C)CO)C[C@@H](C)[C@@H](CN(C)C(=O)C2CCCCC2)OCCCC[C@H](C)O3)cc1	-0.5	-1.1	nt	nt	3.8	nt	nt
C[C@H](CO)N1C[C@H](C)[C@@H](CN(C)C(=O)Cc2ccccc2)OCCCC[C@H](C)Oc2ccc(NC(=O)Nc3ccccc3)cc2C1=O	-9.3	4.4	nt	nt	1.9	nt	nt
O=C(O)c1ccc(N/N=C/c2ccc3nccnc3c2)cc1	-5.3	119.5*	81.8*	94.0*	84.4*	79.9	-4.1%
COc1ccc(/C=C2\SC(=S)N(CCCC(=O)NNC(=O)c3ccccc3O)C2=O)cc1	-14.1	65.9*	31.1	74.8*	76.6*	80.4	3.1%
O=C(Nc1ccccc1)Nc1ccc2c(c1)[C@H]1C[C@H](CC(=O)N3CCCCC3)O[C@@H](CO)[C@H]1O2	nt	3.1	nt	nt	-8.0	nt	nt
SMILES	FN deposition inh	PAX8 inh HTS	EBV LMP1 NFkB	aSyn 5UTR inh	EWS-Fli block	Shn3 inh set2	DNA binding
CN=c1scc(-c2cccs2)n1/N=C/c1ccc(O)c(O)c1O	-14.6	33.1	17.5	0.1	26.3	73.0	nt
COC(=O)C[C@H]1CC[C@H]2[C@H](COc3ccc(NC(=O)Nc4ccc(C#N)cc4)cc3C(=O)N2C)O1	-11.7	3.8	nt	nt	41.9	nt	nt
CCNC(=O)c1cccc(S(=O)(=O)N2CCCCCC2)c1	nt	-11.7	2.0	-5.5	66.8*	11.8	-20.4%
O=C(N/N=C/c1cnc(N2CCCCC2)s1)c1ccc(C(F)(F)F)cc1	0.4	73.5*	6.0	52.8	53.7*	79.5	0.3%
CC(C)(C)C(=O)Cn1ncc(Cl)c(Cl)c1=O	8.6	57.3	1.2	-55.7	75.2*	34.3	-4.1%
COc1ccc(C(CNC(=O)Nc2ccc(Cl)cc2)N2CCN(C)CC2)cc1 (stereo unspecified)	7.2	-0.4	2.4	-10.9	nt	-26.6	nt
C[C@@H]1CN([C@@H](C)CO)S(=O)(=O)c2ccc(C#CC(C)(C)O)cc2O[C@H]1CN(C)Cc1ccc(-c2ccccc2)cc1	6.1	nt	nt	nt	75.4*	nt	-2.7%
COC(=O)C[C@H]1CC[C@H]2[C@@H](COc3ccc(NC(=O)Nc4cccc(Cl)c4)cc3C(=O)N2C)O1	-5.2	22.7	nt	nt	60.4*	nt	4.9%
COc1ccc(C(=O)OCC(=O)Nc2ccc(Cl)c(C(F)(F)F)c2)c(OC)c1OC	nt	-7.3	21.8	12.4	73.0*	11.3	6.0%
O=C(C1CCC1)N1CC2(C1)[C@@H](c1ccccc1)[C@@H](CO)N2Cc1nccs1	-3.0	nt	nt	nt	0.1	nt	nt
COc1cccc(Sc2ccccc2/C=N/NC(N)=O)c1	9.5	31.7	-3.4	16.1	53.8*	14.7	-13.7%
O=C(CCCCl)Nc1nc(-c2ccc3c(c2)OCCO3)cs1	-3.8	-255.3	-17.6	-116.9	57.1*	-55.3	-5.3%
CNC[C@@H]1Oc2ccc(NC(=O)C3CC3)cc2C(=O)N([C@H](C)CO)C[C@H]1C	nt	8.1	nt	nt	-0.9	nt	nt
COCc1cc(C)nc2sc(C(=O)NCCO)c(-n3cccc3)c12	nt	-10.2	-1.0	15.3	60.6*	13.1	-14.3%
C[C@H]1CN([C@@H](C)CO)C(=O)c2cc(NS(=O)(=O)c3ccc(F)cc3)ccc2O[C@@H]1CN(C)CC1CC1	-4.9	1.2	nt	nt	nt	nt	nt
Cc1ccc(Cc2c(-c3ccco3)nc3c(C)cc(Br)cn23)cc1	4.9	34.0	nt	nt	54.4*	-13.6	12.8%
CN=c1scc(-c2cccs2)n1/N=C/c1ccccc1O	nt	117.9*	84.5*	103.3*	93.4*	89.8*	-7.1%

Source: PubChem BioAssay (Broad Institute)
